Converted amounts (≈) assume the structure as drawn.
Experiments:
[1] = tested on: Mus musculus; assay: Toxicity in athymic nude mouse assessed as body weight loss at 100 mg/kg, po relative to control; type: organism-based; design: dose 100 mg/kg, route oral; conditions: in vivo
[2] = tested on: Mus musculus; assay: In vivo inhibition of mTORC2-mediated phosphorylation of AKT at serine 473 in human PC3 cells xenografted into athymic nude mouse at 100 mg/kg, po after 24 hrs by Western blotting analysis relative to control; type: functional; conditions: PC-3, 24 h
Procedure, shortened: (§1)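 PC-3 cells grown in DMEM with 20% FBS were implanted subcutaneously at 3 × 10^6 cells in ice-cold HBSS into the hindflank of 5−8 week old male nude mice. At tumor size 200−500 mg, mice received a single oral dose of 100 mg/kg. Plasma and tumors were collected at 1, 4, 8, 16, 24 and 32 h. Tumor lysates from each group (n = 5) were pooled. Phospho-proteins were quantified by Western blot and normalized to α-tubulin.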

[3] = Plasma concentration in athymic mouse plasma xenografted with human PC3 cells at 100 mg/kg, po after 16 hrs; type: ADME, organism-based, PC-3; design: dose 100 mg/kg, route oral
[4] = molecular target: Cytochrome P450 3A4 (Homo sapiens, UniProt P08684); assay: Induction of CYP3A4 (unknown origin); type: ADME
Sequence of Cytochrome P450 3A4 (P08684 whole entry): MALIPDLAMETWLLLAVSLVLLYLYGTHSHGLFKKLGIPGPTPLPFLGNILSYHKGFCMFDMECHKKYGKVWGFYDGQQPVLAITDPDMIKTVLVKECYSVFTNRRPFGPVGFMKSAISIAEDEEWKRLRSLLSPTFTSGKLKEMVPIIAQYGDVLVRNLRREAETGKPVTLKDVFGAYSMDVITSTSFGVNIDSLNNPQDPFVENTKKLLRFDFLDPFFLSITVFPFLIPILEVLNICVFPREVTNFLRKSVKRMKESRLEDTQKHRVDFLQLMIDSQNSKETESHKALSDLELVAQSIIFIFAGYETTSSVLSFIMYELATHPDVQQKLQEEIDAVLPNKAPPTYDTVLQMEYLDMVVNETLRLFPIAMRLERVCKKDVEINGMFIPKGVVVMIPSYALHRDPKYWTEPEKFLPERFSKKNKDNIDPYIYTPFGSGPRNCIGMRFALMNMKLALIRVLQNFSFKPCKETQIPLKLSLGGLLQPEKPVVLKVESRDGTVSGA

[5] = tested on: Mus musculus; assay: In vivo inhibition of mTORC1-mediated phosphorylation of p70S6K at […] in human PC3 cells xenografted into athymic nude mouse at 100 mg/kg, po after 16 hrs by Western blotting analysis relative to control; type: functional; conditions: PC-3, 16 h; procedure, shortened: as §1
[6] = Volume of distribution at steady state in CD rat at 3 mg/kg, iv; type: ADME, organism-based; design: dose 3 mg/kg, route intravenous; conditions: in vivo, read-out: Vdss
[7] = Oral bioavailability in CD rat at 3 mg/kg; type: ADME, organism-based; conditions: in vivo
Procedure, shortened: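 For single-dose PK, compound was given intravenously and by oral gavage as a solution in EPW (5% ethanol/45% PEG400/water + 1:2 HCl m/m). Doses were 10 mg/kg in female athymic nude mice and 3 mg/kg in female CD rats and male beagle dogs.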

[8] = molecular target: Phosphatidylinositol 4,5-bisphosphate 3-kinase catalytic subunit alpha isoform (Homo sapiens, UniProt P42336); assay: Inhibition of PI3Kalpha (unknown origin) using PIP2 as substrate after 2 hrs by luminescence assay
Sequence of Phosphatidylinositol 4,5-bisphosphate 3-kinase catalytic subunit alpha isoform (P42336 whole entry, canonical isoform): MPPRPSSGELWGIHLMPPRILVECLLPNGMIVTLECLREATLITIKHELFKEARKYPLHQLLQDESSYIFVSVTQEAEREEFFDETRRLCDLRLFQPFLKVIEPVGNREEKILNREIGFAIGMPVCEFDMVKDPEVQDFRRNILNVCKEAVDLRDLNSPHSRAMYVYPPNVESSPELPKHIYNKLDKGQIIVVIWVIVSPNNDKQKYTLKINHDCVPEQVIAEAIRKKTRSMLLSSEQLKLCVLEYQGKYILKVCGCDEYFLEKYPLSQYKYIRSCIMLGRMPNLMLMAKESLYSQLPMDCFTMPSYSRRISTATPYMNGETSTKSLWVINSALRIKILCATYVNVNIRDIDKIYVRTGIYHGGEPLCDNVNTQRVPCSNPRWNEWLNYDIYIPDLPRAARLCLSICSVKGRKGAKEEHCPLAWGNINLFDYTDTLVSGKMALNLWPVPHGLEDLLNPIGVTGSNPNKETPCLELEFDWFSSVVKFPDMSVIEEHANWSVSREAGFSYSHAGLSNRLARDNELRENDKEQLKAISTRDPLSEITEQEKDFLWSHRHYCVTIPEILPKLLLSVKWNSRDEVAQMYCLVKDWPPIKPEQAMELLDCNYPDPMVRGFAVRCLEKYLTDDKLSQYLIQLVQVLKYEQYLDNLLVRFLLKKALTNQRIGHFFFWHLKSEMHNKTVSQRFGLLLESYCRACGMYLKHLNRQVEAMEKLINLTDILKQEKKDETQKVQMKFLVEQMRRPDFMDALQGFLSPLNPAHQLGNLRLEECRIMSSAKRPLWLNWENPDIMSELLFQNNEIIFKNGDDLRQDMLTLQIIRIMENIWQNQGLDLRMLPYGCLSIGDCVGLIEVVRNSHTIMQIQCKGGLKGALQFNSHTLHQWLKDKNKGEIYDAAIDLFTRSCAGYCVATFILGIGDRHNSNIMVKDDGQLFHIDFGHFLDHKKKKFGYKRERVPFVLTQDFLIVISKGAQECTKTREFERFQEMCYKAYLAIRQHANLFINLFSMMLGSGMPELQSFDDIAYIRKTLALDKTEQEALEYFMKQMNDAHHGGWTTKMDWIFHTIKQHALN

[9] = Plasma concentration in athymic mouse plasma xenografted with human MCF7 cells at 100 mg/kg, po after 16 hrs; type: ADME, organism-based; design: dose 100 mg/kg, route oral
Procedure, shortened: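 MCF-7 cells (5 × 10^6, in 50% cold HBSS/50% growth-factor-reduced matrigel) were implanted subcutaneously in the hindflank of 5–8 week old female nude mice. At 40–150 mg tumour size, mice received a single oral dose of 100 mg/kg, and plasma was sampled at the listed times after dosing.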

[10] = molecular target: ATP-dependent translocase ABCB1 (Homo sapiens, UniProt P08183); assay: Activity at P-glycoprotein (unknown origin)
Sequence of ATP-dependent translocase ABCB1 (P08183 whole entry): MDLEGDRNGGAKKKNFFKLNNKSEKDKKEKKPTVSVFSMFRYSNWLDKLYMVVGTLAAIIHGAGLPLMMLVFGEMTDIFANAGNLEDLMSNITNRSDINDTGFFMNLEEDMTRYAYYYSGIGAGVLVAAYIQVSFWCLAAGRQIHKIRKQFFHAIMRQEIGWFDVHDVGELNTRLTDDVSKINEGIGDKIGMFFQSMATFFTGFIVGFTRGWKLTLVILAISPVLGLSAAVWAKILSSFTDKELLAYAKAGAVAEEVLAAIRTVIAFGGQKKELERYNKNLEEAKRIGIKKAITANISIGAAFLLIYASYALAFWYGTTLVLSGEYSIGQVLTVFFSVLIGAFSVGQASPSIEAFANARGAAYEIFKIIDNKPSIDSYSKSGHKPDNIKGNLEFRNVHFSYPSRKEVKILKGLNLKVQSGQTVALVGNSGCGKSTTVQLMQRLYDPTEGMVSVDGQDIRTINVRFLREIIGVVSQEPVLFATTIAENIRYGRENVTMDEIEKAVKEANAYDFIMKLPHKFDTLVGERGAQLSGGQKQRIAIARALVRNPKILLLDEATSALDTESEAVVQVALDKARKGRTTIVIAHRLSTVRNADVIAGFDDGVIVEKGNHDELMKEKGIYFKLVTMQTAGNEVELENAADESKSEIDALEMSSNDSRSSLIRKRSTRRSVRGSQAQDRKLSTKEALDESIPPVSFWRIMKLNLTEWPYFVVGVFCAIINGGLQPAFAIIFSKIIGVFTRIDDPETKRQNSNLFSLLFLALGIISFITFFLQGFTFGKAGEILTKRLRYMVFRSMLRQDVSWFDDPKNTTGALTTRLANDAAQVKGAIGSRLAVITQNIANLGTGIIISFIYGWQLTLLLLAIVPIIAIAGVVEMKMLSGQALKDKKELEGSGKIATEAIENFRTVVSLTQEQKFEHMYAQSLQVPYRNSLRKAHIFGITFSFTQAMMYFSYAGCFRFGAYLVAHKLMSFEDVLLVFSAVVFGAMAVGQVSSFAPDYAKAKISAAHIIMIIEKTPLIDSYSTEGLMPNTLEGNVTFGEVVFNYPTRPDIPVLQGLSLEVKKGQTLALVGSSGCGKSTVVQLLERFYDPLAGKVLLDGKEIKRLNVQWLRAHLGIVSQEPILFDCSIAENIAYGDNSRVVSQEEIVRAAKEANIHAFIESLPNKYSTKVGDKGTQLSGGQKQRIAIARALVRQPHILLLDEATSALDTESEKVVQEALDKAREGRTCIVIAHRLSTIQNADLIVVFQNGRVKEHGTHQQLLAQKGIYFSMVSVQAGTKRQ

[11] = tested on: Mus musculus; assay: In vivo inhibition of mTORC1-mediated phosphorylation of 4EBP1 at ([…]) in human PC3 cells xenografted into athymic nude mouse at 100 mg/kg, po after 16 hrs by Western blotting analysis relative to control; type: functional; conditions: PC-3, 16 h; procedure, shortened: as §1
[12] = tested on: Mus musculus; assay: In vivo inhibition of mTORC2-mediated phosphorylation of AKT at […] in human MCF7 cells xenografted into athymic nude mouse at 100 mg/kg, po after 16 hrs by Western blotting analysis relative to control; type: functional; conditions: MCF7, 16 h
Procedure, shortened: (§2)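 MCF-7 cells (DMEM, 10% FBS) were implanted subcutaneously at 5 × 10^6 cells in 50% cold HBSS/50% growth-factor-reduced matrigel into the hindflank of 5−8 week old female nude mice. At tumor size 40−150 mg, mice received a single oral dose of 100 mg/kg. Tumor lysates were pooled per group. Phospho-AKT (S473, T308), p70S6K (T389), S6 (S240/244) and 4E-BP1 (T37/46) were measured by Western blot normalized to α-tubulin.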

[13] = Volume of distribution at steady state in cynomolgus monkey at 3 mg/kg, iv; type: ADME, organism-based, Macaca fascicularis; design: dose 3 mg/kg, route intravenous; conditions: in vivo, read-out: Vdss
[14] = Kinetic solubility of the compound; type: physicochemical; conditions: read-out: Kinetic_solubility
[15] = tested on: Mus musculus; assay: In vivo inhibition of mTORC1-mediated phosphorylation of p70S6K at […] in human PC3 cells xenografted into athymic nude mouse at 100 mg/kg, po after 32 hrs by Western blotting analysis relative to control; type: functional; conditions: PC-3, 32 h; procedure, shortened: as §1
[16] = tested on: Mus musculus; assay: In vivo inhibition of mTORC2-mediated phosphorylation of AKT at […] in human MCF7 cells xenografted into athymic nude mouse at 100 mg/kg, po after 32 hrs by Western blotting analysis relative to control; type: functional; conditions: MCF7, 32 h; procedure, shortened: as §2
[17] = tested on: Mus musculus; assay: In vivo inhibition of mTORC1-mediated phosphorylation of pS6 at (serine 240/244) in human PC3 cells xenografted into athymic nude mouse at 100 mg/kg, po after 24 hrs by Western blotting analysis relative to control; type: functional; conditions: PC-3, 24 h; procedure, shortened: as §1
[18] = molecular target: RAC-alpha serine/threonine-protein kinase (Homo sapiens, UniProt P31749); assay: Inhibition of AKT1 (unknown origin)
Sequence of RAC-alpha serine/threonine-protein kinase (P31749 whole entry): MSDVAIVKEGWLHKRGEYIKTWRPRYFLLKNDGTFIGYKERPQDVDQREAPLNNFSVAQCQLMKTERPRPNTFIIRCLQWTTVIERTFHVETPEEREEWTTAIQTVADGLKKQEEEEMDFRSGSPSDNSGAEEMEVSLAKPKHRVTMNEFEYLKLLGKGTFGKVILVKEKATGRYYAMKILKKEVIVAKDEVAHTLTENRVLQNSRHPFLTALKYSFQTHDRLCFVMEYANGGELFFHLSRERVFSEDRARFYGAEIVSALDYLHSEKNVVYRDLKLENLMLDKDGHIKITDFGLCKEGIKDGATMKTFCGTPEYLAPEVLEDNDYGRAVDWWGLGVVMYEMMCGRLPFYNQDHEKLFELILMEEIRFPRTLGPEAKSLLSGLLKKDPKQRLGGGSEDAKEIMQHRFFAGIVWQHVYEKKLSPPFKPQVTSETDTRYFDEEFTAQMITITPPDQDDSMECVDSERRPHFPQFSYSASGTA

[19] = Cmax in CD rat at 3 mg/kg, po; type: ADME, organism-based; design: dose 3 mg/kg, route oral; conditions: in vivo
Procedure, shortened: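 Single-dose PK: female athymic nude mice (10 mg/kg), female CD rats and male beagle dogs (3 mg/kg), male cynomolgus monkeys (3 mg/kg), given iv and by oral gavage. Solution in EPW (5% ethanol/45% PEG400/water), with 1:2 HCl (m/m) for mouse, rat and dog and 1:1.5 HCl (m/m) for monkey. Plasma levels followed over 24 h.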

[20] = molecular target: Phosphatidylinositol 4,5-bisphosphate 3-kinase catalytic subunit beta isoform (Homo sapiens, UniProt P42338); assay: Inhibition of PI3Kbeta (unknown origin)
[21] = tested on: Mus musculus; assay: In vivo inhibition of mTORC1-mediated phosphorylation of pS6 at (serine 240/244) in human MCF7 cells xenografted into athymic nude mouse at 100 mg/kg, po after 4 hrs by Western blotting analysis relative to control; type: functional; conditions: MCF7, 4 h; procedure, shortened: as §2
[22] = molecular target: Dual specificity mitogen-activated protein kinase kinase 1 (Homo sapiens, UniProt Q02750); assay: Inhibition of MEK1 (unknown origin)
Sequence of Dual specificity mitogen-activated protein kinase kinase 1 (Q02750 whole entry): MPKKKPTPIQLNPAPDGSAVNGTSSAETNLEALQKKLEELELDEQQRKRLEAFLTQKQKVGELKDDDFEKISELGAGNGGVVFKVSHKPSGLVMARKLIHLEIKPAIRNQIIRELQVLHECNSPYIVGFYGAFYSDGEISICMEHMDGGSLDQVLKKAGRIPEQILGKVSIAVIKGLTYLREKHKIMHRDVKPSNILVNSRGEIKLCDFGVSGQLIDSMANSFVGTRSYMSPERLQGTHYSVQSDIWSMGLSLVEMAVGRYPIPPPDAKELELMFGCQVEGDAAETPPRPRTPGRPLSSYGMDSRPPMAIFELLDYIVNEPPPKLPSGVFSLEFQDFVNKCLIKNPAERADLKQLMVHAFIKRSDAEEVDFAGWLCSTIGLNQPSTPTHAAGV

[23] = Drug uptake in tumor of athymic mouse xenografted with human PC3 cells at 100 mg/kg, po after 4 hrs; type: ADME, organism-based, Neoplasm, PC-3; design: dose 100 mg/kg, route oral; conditions: read-out: Drug uptake
Procedure, shortened: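 PC-3 cells (3 × 10⁶, passages 10–14, in ice-cold HBSS) were implanted sc in 5–8 week old male nude mice. Tumors of 200–500 mg received a single oral 100 mg/kg dose. Plasma and tumor were collected at 1, 4, 8, 16, 24 and 32 h and homogenized in buffer. Lysates were pooled per group (n = 5), and phospho-proteins were measured by Western blot normalized to α-tubulin.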

[24] = Metabolic stability in human liver microsomes after 30 mins; type: ADME, Microsome; conditions: read-out: Stability
[25] = tested on: Mus musculus; assay: In vivo inhibition of mTORC1-mediated phosphorylation of p70S6K at […] in human MCF7 cells xenografted into athymic nude mouse at 100 mg/kg, po after 24 hrs by Western blotting analysis relative to control; type: functional; conditions: MCF7, 24 h; procedure, shortened: as §2
[26] = tested on: Mus musculus; assay: In vivo inhibition of mTORC1-mediated phosphorylation of pS6 at (serine 240/244) in human PC3 cells xenografted into athymic nude mouse at 100 mg/kg, po after 4 hrs by Western blotting analysis relative to control; type: functional; conditions: PC-3, 4 h; procedure, shortened: as §1
[27] = molecular target: Vascular endothelial growth factor receptor 2 (Homo sapiens, UniProt P35968); assay: Inhibition of KDR (unknown origin)
Sequence of Vascular endothelial growth factor receptor 2 (P35968 whole entry): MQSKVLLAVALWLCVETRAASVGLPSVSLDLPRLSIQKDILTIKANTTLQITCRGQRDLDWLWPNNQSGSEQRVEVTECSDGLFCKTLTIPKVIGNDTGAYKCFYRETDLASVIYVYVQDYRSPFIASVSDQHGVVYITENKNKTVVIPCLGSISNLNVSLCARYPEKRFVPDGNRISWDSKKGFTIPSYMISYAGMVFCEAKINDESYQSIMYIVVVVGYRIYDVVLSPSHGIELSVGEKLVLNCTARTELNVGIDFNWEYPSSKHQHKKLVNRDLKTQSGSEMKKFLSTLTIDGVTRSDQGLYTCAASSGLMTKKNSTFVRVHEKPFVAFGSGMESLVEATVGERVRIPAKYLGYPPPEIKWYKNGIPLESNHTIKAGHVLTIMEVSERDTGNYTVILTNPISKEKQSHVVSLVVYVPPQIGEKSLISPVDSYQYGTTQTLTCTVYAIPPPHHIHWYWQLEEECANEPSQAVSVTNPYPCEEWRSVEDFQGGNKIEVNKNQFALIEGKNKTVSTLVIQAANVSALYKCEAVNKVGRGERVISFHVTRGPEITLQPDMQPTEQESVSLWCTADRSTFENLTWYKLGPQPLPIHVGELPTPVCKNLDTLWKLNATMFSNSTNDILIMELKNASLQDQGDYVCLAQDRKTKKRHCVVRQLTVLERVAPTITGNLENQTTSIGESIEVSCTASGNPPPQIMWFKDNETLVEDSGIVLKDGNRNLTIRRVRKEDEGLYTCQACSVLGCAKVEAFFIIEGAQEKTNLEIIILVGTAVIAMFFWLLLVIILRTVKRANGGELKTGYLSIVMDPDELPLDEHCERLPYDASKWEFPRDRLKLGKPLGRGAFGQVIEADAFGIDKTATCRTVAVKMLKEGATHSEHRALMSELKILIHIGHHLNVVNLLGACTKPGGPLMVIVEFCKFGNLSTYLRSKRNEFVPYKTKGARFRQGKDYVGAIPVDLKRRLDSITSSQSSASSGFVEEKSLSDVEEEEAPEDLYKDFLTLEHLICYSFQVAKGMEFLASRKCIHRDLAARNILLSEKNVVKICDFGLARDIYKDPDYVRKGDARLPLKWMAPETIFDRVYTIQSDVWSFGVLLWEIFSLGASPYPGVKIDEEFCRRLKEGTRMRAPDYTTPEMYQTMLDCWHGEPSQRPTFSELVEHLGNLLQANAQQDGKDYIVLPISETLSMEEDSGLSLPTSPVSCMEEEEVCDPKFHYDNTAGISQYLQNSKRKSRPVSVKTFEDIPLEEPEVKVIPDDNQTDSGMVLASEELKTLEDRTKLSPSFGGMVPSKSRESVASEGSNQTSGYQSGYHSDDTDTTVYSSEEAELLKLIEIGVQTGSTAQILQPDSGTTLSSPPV

Work on Cc1c(C(=O)N2CCOc3ccc(-c4ccc(N)nc4)cc3C2)ccc(S(C)(=O)=O)c1F yielded an Activity [1] of 2.8%, an inhibition in vivo at 100 mg/kg [2] of 5% and a concentration at 16 h [3] of 6.17 µM. For the same molecule, the Activity [4] was 50 µM, the inhibition in vivo at 100 mg/kg [5] was 66% and the Vd [6] was 1.27 L/kg. It also gave a bioavailability [7] of 25.6%, an IC50 [8] of over 3 µM and a concentration at 16 h [9] of 2.08 µM. For the same molecule, the Activity [10] was over 20 µM, the inhibition in vivo at 100 mg/kg [11] was 51% and the inhibition in vivo at 100 mg/kg [12] was 43%. It also gave a Vd [13] of 6.42 L/kg, a solubility kinetic [14] of 232 µM (≈ 106 µg/mL) and an inhibition in vivo at 100 mg/kg [15] of -12%. For the same molecule, the inhibition in vivo at 100 mg/kg [16] was 10%, the inhibition in vivo at 100 mg/kg [17] was 8% and the IC50 [18] was over 3.5 µM. The Cmax [19] was 0.707 µM, the IC50 [20] was over 5 µM and the inhibition in vivo at 100 mg/kg [21] was 94%. It also gave an IC50 [22] of over 3.5 µM, a concentration at 4 h [23] of 18.6 µM and a remaining at 0.5 h [24] of 93%. For the same molecule, the inhibition in vivo at 100 mg/kg [25] was -19%, the inhibition in vivo at 100 mg/kg [26] was 90% and the IC50 [27] was over 3.5 µM.

From ChEMBL document CHEMBL2331117 (J Med Chem, 2013)
